Experimental data reported in ChEMBL document CHEMBL4190362, “Synthesis, biological evaluation and quantitative structure-active relationships of 1,3-thiazolidin-4-one derivatives. A promising chemical scaffold endowed with high antifungal potency and low cytotoxicity” (Eur J Med Chem, 2017).
Values after ≈ are worked out from the molar mass of the structure shown.

Tests used:
[1] = system: Streptococcus alpha-hemolyticus (Streptococcus sp.); experiment: Antibacterial activity against Streptococcus Streptococcus alpha hemolyticus assessed as inhibition of microbial growth incubated for 18 to 22 hrs by broth microdilution method
[2] = Cytotoxicity against human Hep2 cells assessed as reduction in cell viability incubated for 24 hrs by trypan blue dye exclusion assay; type: cell-based; conditions: HEp-2 cells
Summary of the method: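 Hep2 (human laryngeal epidermoid carcinoma) cells were exposed to five concentrations from 0.05 to 100 µg/mL for 24 h at 37 °C, and viability was scored by Trypan Blue exclusion as survival fraction. Controls were medium alone, DMSO-treated cells and 1 mM sodium nitroprusside. CC50 is the mean ± SD of at least three independent experiments.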

Klebsiella oxytoca = experiment: Antibacterial activity against Klebsiella oxytoca assessed as inhibition of microbial growth incubated for 18 to 22 hrs by broth microdilution method; type: functional
Summary of the method: (§1)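 Broth microdilution in Mueller-Hinton II broth following NCCLS recommendations; compounds dissolved in DMSO.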

Pichia kudriavzevii = experiment: Antifungal activity against Candida krusei clinical isolates assessed as inhibition of microbial growth incubated for 24 hrs by broth microdilution method; type: functional
Summary of the method: (§2)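 Twenty-two clinical Candida isolates (8 C. albicans, 4 C. glabrata, 3 C. tropicalis, 3 C. krusei, 2 C. parapsilosis, 2 C. sake) were identified by colony morphology and biochemistry and subcultured at 35 °C for purity. Compounds were dissolved in DMSO and tested by broth microdilution in Sabouraud dextrose broth per NCCLS/CLSI/EUCAST guidance. Values are geometric mean MIC per species (µg/mL).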

Nakaseomyces glabratus = experiment: Antifungal activity against Candida glabrata clinical isolates assessed as inhibition of microbial growth incubated for 24 hrs by broth microdilution method; type: functional
Summary of the method: as §2

Candida tropicalis = experiment: Antifungal activity against Candida tropicalis clinical isolates assessed as inhibition of microbial growth incubated for 24 hrs by broth microdilution method; type: functional
Summary of the method: as §2

Proteus mirabilis = experiment: Antibacterial activity against Proteus mirabilis assessed as inhibition of microbial growth incubated for 18 to 22 hrs by broth microdilution method; type: functional
Summary of the method: as §1

Candida parapsilosis = experiment: Antifungal activity against Candida parapsilosis clinical isolates assessed as inhibition of microbial growth incubated for 24 hrs by broth microdilution method; type: functional; conditions: Lodderomyces parapsilosis
Summary of the method: as §2

[Candida] sake = Antifungal activity against Candida sake clinical isolates assessed as inhibition of microbial growth incubated for 24 hrs by broth microdilution method; type: functional; conditions: Fermentozyma sake
Summary of the method: as §2

[3] = Selectivity index, ratio of CC50 for human Hep2 cells to MIC for Candida albicans clinical isolates; type: toxicity; conditions: HEp-2 cells, read-out: Selectivity Index
Summary of the method: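 Calculated as Hep2 CC50 (Trypan Blue exclusion, 24 h, 37 °C) divided by MIC against C. albicans.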

Escherichia coli = experiment: Antibacterial activity against Escherichia coli assessed as inhibition of microbial growth incubated for 18 to 22 hrs by broth microdilution method; type: functional
Summary of the method: as §1

Enterococcus faecalis = experiment: Antibacterial activity against Streptococcus faecalis assessed as inhibition of microbial growth incubated for 18 to 22 hrs by broth microdilution method; type: functional
Summary of the method: as §1

Staphylococcus warneri = experiment: Antibacterial activity against Staphylococcus warneri assessed as inhibition of microbial growth incubated for 18 to 22 hrs by broth microdilution method; type: functional
Summary of the method: as §1

Staphylococcus aureus = experiment: Antibacterial activity against Staphylococcus aureus assessed as inhibition of microbial growth incubated for 18 to 22 hrs by broth microdilution method; type: functional
Summary of the method: as §1

Enterobacter = experiment: Antibacterial activity against Enterobacter spp. assessed as inhibition of microbial growth incubated for 18 to 22 hrs by broth microdilution method; type: functional
Summary of the method: as §1

Candida albicans = experiment: Antifungal activity against Candida albicans clinical isolates assessed as inhibition of microbial growth incubated for 24 hrs by broth microdilution method; type: functional
Summary of the method: as §2

Row | MIC (Klebsiella oxytoca) [µg/mL] | MIC (Pichia kudriavzevii) [µg/mL] | MIC (Nakaseomyces glabratus) [µg/mL] | MIC (Candida tropicalis) [µg/mL] | MIC (Proteus mirabilis) [µg/mL] | MIC (Candida parapsilosis) [µg/mL] | MIC ([Candida] sake) [µg/mL] | MIC (Escherichia coli) [µg/mL] | MIC (Enterococcus faecalis) [µg/mL] | MIC (Staphylococcus warneri) [µg/mL] | MIC (Staphylococcus aureus) [µg/mL] | MIC (Enterobacter) [µg/mL] | MIC (Candida albicans) [µg/mL] | Structure (SMILES) | MIC [1] [µg/mL] | CC50 at 24 h [2] [µg/mL] | selectivity ratio [3]
1 | ≥ 256 | 2 | 1 | 4 | ≥ 256 | 2 | 2 | ≥ 256 | ≥ 256 | ≥ 256 | ≥ 256 | ≥ 256 | 2 | CCC(CC)=N/N=C1\NC(=O)CS1 | ≥ 256 | 49.2 (≈ 247 µM) | 24.5
2 | ≥ 256 | 2 | 2 | 2 | ≥ 256 | 2 | 2 | ≥ 256 | ≥ 256 | ≥ 256 | ≥ 256 | ≥ 256 | 2 | O=C1CS/C(=N/N=C2CCCCC2)N1Cc1ccccc1 |  | 22.8 (≈ 75.6 µM) | 11
3 | ≥ 256 | 256 | 64 | 64 | ≥ 256 | 256 | 256 | ≥ 256 | ≥ 256 | ≥ 256 | ≥ 256 | ≥ 256 | 64 | O=C1CSC(NN=C2CCCCC2)=N1 | ≥ 256 |  | 
4 | ≥ 256 | 16 | 8 | 4 | ≥ 256 | 128 | 2 | ≥ 256 | ≥ 256 | ≥ 256 | ≥ 256 | ≥ 256 | 4 | O=C1CS/C(=N/N=C\c2ccccc2)N1 | ≥ 256 |  | 
5 | ≥ 256 | 256 | 256 | 256 | ≥ 256 | 256 | 256 | ≥ 256 | ≥ 256 | ≥ 256 | ≥ 256 | ≥ 256 | 256 | O=C1CS/C(=N/N=C\c2cccc3ccccc23)N1 | ≥ 256 |  | 
6 | ≥ 256 | 4 | 4 | 2 | ≥ 256 | 2 | 2 | ≥ 256 | ≥ 256 | ≥ 256 | ≥ 256 | ≥ 256 | 2 | C/C(=N/N=C1\NC(=O)CS1)c1cccc([N+](=O)[O-])c1 | ≥ 256 |  | 
7 | ≥ 256 | 8 | 8 | 8 | ≥ 256 | 8 | 8 | ≥ 256 | ≥ 256 | ≥ 256 | ≥ 256 | ≥ 256 | 8 | O=C1CSC(NN=C2CCCCCC2)=N1 | ≥ 256 |  | 
8 | ≥ 256 | 256 | 256 | 256 | ≥ 256 | 256 | 256 | ≥ 256 | ≥ 256 | ≥ 256 | ≥ 256 | ≥ 256 | 256 | O=C1CS/C(=N/N=C\c2cccs2)N1 | ≥ 256 |  | 
9 | ≥ 256 | 2 | 8 | 8 | ≥ 256 | 2 | 2 | ≥ 256 | ≥ 256 | ≥ 256 | ≥ 256 | ≥ 256 | 8 | CC(C)(C)C1CCCC/C1=N/N=C1\NC(=O)CS1 (stereo unspecified) | ≥ 256 |  | 

The next lines start with the compound.

Row | Structure (SMILES) | MIC (Klebsiella oxytoca) [µg/mL] | MIC (Pichia kudriavzevii) [µg/mL] | MIC (Nakaseomyces glabratus) [µg/mL] | MIC (Candida tropicalis) [µg/mL] | MIC (Proteus mirabilis) [µg/mL] | MIC (Candida parapsilosis) [µg/mL] | MIC ([Candida] sake) [µg/mL] | MIC (Escherichia coli) [µg/mL] | MIC (Enterococcus faecalis) [µg/mL] | MIC (Staphylococcus warneri) [µg/mL] | MIC (Staphylococcus aureus) [µg/mL] | MIC (Enterobacter) [µg/mL] | MIC (Candida albicans) [µg/mL] | MIC [1] [µg/mL] | CC50 at 24 h [2] [µg/mL] | selectivity ratio [3]
10 | CC1CCCC/C1=N/N=C1\NC(=O)CS1 (stereo unspecified) | ≥ 256 | 2 | 1 | 8 | ≥ 256 | 2 | 2 | ≥ 256 | ≥ 256 | ≥ 256 | ≥ 256 | ≥ 256 | 2 | ≥ 256 | 52.6 (≈ 233 µM) | 26
11 | CCC/C(C)=N\N=C1/NC(=O)CS1 | ≥ 256 | 2 | 2 | 2 | ≥ 256 | 2 | 2 | ≥ 256 | ≥ 256 | ≥ 256 | ≥ 256 | ≥ 256 | 2 | ≥ 256 | 93.4 (≈ 469 µM) | 46.5
12 | C/C(=N/N=C1\NC(=O)CS1)c1ccccn1 | ≥ 256 | 8 | 1 | 1 | ≥ 256 | 16 | 16 | ≥ 256 | ≥ 256 | ≥ 256 | ≥ 256 | ≥ 256 | 2 | ≥ 256 | 56.8 (≈ 242 µM) | 28
13 | CCCC/C(CC)=N\N=C1/NC(=O)CS1 | ≥ 256 | 2 | 1 | 1 | ≥ 256 | 2 | 4 | ≥ 256 | ≥ 256 | ≥ 256 | ≥ 256 | ≥ 256 | 4 | ≥ 256 | 46.4 (≈ 204 µM) | 11.5
14 | C/C(=N/N=C1/SCC(=O)N1Cc1ccccc1)c1cccnc1 | ≥ 256 | 2 | 2 | 2 | ≥ 256 | 2 | 2 | ≥ 256 | ≥ 256 | ≥ 256 | ≥ 256 | ≥ 256 | 2 |  | 37.4 (≈ 115 µM) | 18.5
15 | CC(C)=C/C(C)=N\N=C1/NC(=O)CS1 | ≥ 256 | 2 | 2 | 8 | ≥ 256 | 2 | 4 | ≥ 256 | ≥ 256 | ≥ 256 | ≥ 256 | ≥ 256 | 2 | ≥ 256 |  | 
16 | C/C(=N/N=C1\NC(=O)CS1)c1ccncc1 | ≥ 256 | 16 | 16 | 8 | ≥ 256 | 256 | 256 | ≥ 256 | ≥ 256 | ≥ 256 | ≥ 256 | ≥ 256 | 16 | ≥ 256 |  | 
17 | C/C(=N/N=C1\NC(=O)CS1)c1ccccc1[N+](=O)[O-] | ≥ 256 | 8 | 2 | 2 | ≥ 256 | 2 | 2 | ≥ 256 | ≥ 256 | ≥ 256 | ≥ 256 | ≥ 256 | 2 | ≥ 256 |  | 
18 | Clc1ccccc1C(c1ccccc1)(c1ccccc1)n1ccnc1 [CLOTRIMAZOLE] |  | 2 | 2 | 2 |  | 2 | 2 |  |  |  |  |  | 2 |  | 38.8 (≈ 113 µM) | 19
19 | C/C(=N/N=C1\NC(=O)CS1)c1ccccc1 | ≥ 256 | 8 | 2 | 16 | ≥ 256 | 16 | 16 | ≥ 256 | ≥ 256 | ≥ 256 | ≥ 256 | ≥ 256 | 2 | ≥ 256 |  | 
20 | C/C(=N/N=C1\NC(=O)CS1)c1ccc2ccccc2c1 | ≥ 256 | 16 | 16 | 32 | ≥ 256 | 256 | 256 | ≥ 256 | ≥ 256 | ≥ 256 | ≥ 256 | ≥ 256 | 32 | ≥ 256 |  | 
